ChEMBL document CHEMBL1132247, “Synthesis and nicotinic acetylcholine receptor in vivo binding properties of 2-fluoro-3-[2(S)-2-azetidinylmethoxy]pyridine: a new positron emission tomography ligand for nicotinic receptors” (J Med Chem, 1999)

Legend:
[1] = species on record: Rattus norvegicus; test: Biodistribution in rat cerebellum, expressed as percent I.D./g tissue; assay type: ADME, organism-based; details: in vivo
Procedure, shortened: (§1)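 Male Sprague–Dawley rats (190–200 g) received 30 μCi (1.1 MBq) of the 18F-labelled tracer i.v. into a tail vein, formulated in physiological saline and given within 15 min of end of synthesis. Rats were decapitated at selected times, and the brain was removed and dissected on ice. Regions were weighed and gamma-counted alongside injected-dose aliquots, and values were expressed as % I.D./g tissue.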

[2] = species on record: Rattus norvegicus; test: Biodistribution in rat superior coliculus, expressed as percent I.D./g tissue; assay type: ADME, organism-based; details: in vivo; procedure, shortened: as §1
[3] = species on record: Rattus norvegicus; test: Biodistribution in rat thalamus, expressed as percent I.D./g tissue; assay type: ADME, organism-based; details: in vivo; procedure, shortened: as §1
[4] = Binding affinity towards human Nicotinic acetylcholine receptor was determined using [3H]-cytisine
[5] = Binding affinity towards human Nicotinic acetylcholine receptor was determined using [3H]epibatidine
[6] = molecular target: Neuronal acetylcholine receptor; alpha4/beta2 (Homo sapiens, UniProt P17787+P43681); test: Binding affinity against human Nicotinic acetylcholine receptor alpha4-beta2
Sequence of Neuronal acetylcholine receptor; alpha4/beta2 (P17787 whole entry): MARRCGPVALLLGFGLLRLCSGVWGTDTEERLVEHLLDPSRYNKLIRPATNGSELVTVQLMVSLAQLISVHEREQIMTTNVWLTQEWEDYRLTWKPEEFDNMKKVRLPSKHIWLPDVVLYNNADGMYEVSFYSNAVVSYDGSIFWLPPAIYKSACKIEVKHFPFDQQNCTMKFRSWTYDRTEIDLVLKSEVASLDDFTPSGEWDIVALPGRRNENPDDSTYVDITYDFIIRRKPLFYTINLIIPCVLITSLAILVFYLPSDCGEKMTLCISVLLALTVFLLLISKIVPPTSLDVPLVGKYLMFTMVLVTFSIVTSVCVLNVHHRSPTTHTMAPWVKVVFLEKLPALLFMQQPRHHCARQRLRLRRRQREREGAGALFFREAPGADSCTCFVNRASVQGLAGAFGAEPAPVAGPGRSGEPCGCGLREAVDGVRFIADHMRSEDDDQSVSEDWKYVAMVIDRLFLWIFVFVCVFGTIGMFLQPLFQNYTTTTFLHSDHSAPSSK
Sequence of Neuronal acetylcholine receptor; alpha4/beta2 (P43681 whole entry): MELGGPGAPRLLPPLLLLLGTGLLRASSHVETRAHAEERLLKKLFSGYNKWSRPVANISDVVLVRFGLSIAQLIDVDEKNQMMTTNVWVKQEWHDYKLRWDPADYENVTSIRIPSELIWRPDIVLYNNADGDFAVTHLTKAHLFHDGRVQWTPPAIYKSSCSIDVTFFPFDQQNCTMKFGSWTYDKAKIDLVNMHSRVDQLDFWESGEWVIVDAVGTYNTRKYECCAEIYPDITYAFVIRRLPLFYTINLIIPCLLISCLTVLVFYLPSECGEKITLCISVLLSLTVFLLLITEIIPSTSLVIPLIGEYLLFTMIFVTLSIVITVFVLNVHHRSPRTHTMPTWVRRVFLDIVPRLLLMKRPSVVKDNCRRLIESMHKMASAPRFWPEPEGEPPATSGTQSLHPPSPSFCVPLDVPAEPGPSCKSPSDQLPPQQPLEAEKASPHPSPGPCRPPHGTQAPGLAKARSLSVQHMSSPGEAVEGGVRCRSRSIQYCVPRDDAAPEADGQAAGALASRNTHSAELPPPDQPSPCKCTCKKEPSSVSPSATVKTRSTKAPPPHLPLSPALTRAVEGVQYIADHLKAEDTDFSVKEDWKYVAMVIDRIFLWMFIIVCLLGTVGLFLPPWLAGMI

| SMILES | Biodistribution [1] | Biodistribution [2] | Biodistribution [3] | Ki [4] | Ki [5] | Ki [6] |
| --- | --- | --- | --- | --- | --- | --- |
| Fc1ncccc1OC[C@@H]1CCN1 | 0.2% | 0.2% | 0.3% | 0.048 nM | 0.046 nM |  |
| c1cncc(OC[C@@H]2CCN2)c1 |  |  |  |  |  | 0.05 nM |
| O=c1cccc2n1CC1CNC[C@H]2C1 (single isomer, unassigned) [CYTISINICLINE] | 0.2% | 0.2% | 0.2% |  |  |  |
| Clc1ccc(C2CC3CCC2N3)cn1 (stereo not drawn) [EPIBATIDINE] | 0.2% | 0.2% | 0.2% |  |  |  |
| CN1C2CCCC1CC(NC(=O)c1nn(C)c3ccccc13)C2 (stereo not drawn) [GRANISETRON] | 0.2% | 0.6% | 0.9% |  |  |  |
| CNC(=O)Oc1ccc2c(c1)[C@]1(C)CCN(C)[C@@H]1N2C [PHYSOSTIGMINE] | 0.2% | 0.4% | 0.5% |  |  |  |
